High-throughput results deposited in PubChem BioAssay by The Scripps Research Institute Molecular Screening Center.
This is a sample that favours compounds with a hit; in the whole collection about 2.9% have one here.
M1 PAM parental – counter-screen for M1 PAMs: effect in parental CHO-K1 cells; ATP EC20, Fluo-8 calcium fluorescence; 0% at ATP EC20, 100% at ATP max; activation, % at 3 µM; 360,000 tested, 0.02% active; AID 602247;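 active = activation above the run cutoff, the mean activation of all test compounds plus 3 SD, cut at about 40% in these data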;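 also: peak over basal fluorescence ratio in a 140 s read after ATP addition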
OX1R antag-1 – blocks the human orexin 1 receptor; CHO/OX1R cells, Fluo-8 calcium fluorescence, orexin A; 330,000 tested, 0.43% active; inhibition, % at 5 µM; O43613;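 active = inhibition above its plate's threshold, mean inhibition of all tested compounds on the plate plus 3 SD, cut at about 37% in these data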;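 also: 0% = orexin A challenge wells and 100% = SB-334867-A antagonist wells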
Target sequence (O43613 whole entry, looked up): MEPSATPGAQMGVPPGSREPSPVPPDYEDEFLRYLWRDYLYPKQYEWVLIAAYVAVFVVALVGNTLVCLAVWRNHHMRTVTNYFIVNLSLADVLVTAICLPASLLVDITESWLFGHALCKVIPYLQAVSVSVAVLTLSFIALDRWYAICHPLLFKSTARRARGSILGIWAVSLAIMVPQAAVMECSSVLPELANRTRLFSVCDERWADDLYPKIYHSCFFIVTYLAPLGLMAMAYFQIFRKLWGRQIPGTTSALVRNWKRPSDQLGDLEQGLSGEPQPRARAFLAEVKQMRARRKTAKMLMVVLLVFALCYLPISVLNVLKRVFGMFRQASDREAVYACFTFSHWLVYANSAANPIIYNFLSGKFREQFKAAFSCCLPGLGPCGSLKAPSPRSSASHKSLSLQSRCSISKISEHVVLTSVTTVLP
CHO-K1 Ca ag – counter-screen for M1 agonists: effect in parental CHO-K1 cells; 360,000 tested, 0.48% active; Fluo-8 calcium fluorescence; scaled to maximal ATP response, vehicle zero; activation, % at 3 µM; in the data active = activation above about 15%;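 also: untransfected CHO-K1 host cells lacking M1 receptor as counterscreen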
CHO-K1 Ca antag – M1 antagonist counterscreen hit in parental CHO-K1 cells; ATP-induced calcium, Fluo-8 fluorescence; inhibition, % at 3 µM; 360,000 tested, 0.6% active; AID 602250;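 active = inhibition above a per-plate cutoff, the plate's mean sample inhibition plus 3 SD, cut at about 24% in these data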;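 also: 0% = DMSO plus EC80 ATP and 100% = DMSO alone without ATP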
OX1R antag-2 – antagonists of human orexin 1 receptor (OX1R); inhibition, % at 6.6 µM; AID 485270; 330,000 tested, 1.8% active; OX1R-expressing cells, FRET antagonist read-out; O43613; in the data active = inhibition mostly above about 38%, no sharp cut-off; inactive = mostly below about 40%;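 also: 0% = agonist challenge alone and 100% = reference antagonist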
CHO parental Ca – counter-screen for OX1R antagonists: effect in parental CHO cells; parental CHO-K1, ATP-induced calcium, Fluo-8 fluorescence; AID 463079; 330,000 tested, 0.63% active; inhibition, % at 5.6 µM;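 active = inhibition above that plate's mean sample inhibition plus 3 SD, cut at about 26% in these data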;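 also: 0% = ATP-challenged DMSO wells and 100% = DMSO wells without ATP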
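Measured by: calcium-sensitive Fluo-8 fluorescence / Test system: CHO parental line / Controls: ATP-challenged DMSO wells low, unchallenged DMSO wells high / Measure: % inhibition / Compound: single nominal dose of 5.6 µM per compound / Replicates: single well per compound, no replicates / Reagent: ATP as calcium-mobilizing challenge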
OX1R HTRF confirm – OX1R (human) antagonism, HTRF confirmed; 1,800 tested, 49% active; OX1R-expressing cells, HTRF antagonist assay; AID 492964; shares compounds with OX1R antag-2; inhibition, % at 6.6 µM; in the data active = inhibition above about 55%;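 also: CHO cells expressing OX1R stimulated with orexin A at about EC80; 0% = agonist challenge alone and 100% = reference antagonist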
CHO-K1 HTRF cnt – counter-screen: parental CHO-K1 HTRF response; shares compounds with OX1R antag-2; parental CHO-K1 cells, HTRF counterscreen; inhibition, % at 6.6 µM; 1,800 tested, 48% active; AID 493232; in the data active = inhibition above about 17%;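 also: 0% = agonist challenge with vehicle and 100% = vehicle alone without agonist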
An asterisk follows results filed as active; nt = not tested or not shown; + = active, no number.

SMILES	M1 PAM parental	OX1R antag-1	CHO-K1 Ca ag	CHO-K1 Ca antag	OX1R antag-2	CHO parental Ca	OX1R HTRF confirm	CHO-K1 HTRF cnt
CC(C)(C)c1nc(Sc2ncccc2[N+](=O)[O-])n[nH]1	-11	-6	3	-2	30	-2	nt	nt
N#Cc1cc(NCC2CCCO2)c([N+](=O)[O-])cc1C#N (stereo not drawn)	18	-16	1	2	126*	-1	51	71*
CCOC(=O)c1ccc(NC2=CC(=O)C(=O)c3ccccc32)cc1	20	-30	0	-1	28	-12	nt	nt
COc1ccc2nc3sc(C(=O)NCCCN4CCc5ccccc5C4)cc3cc2c1	9	-18	0	-7	80*	-20	29	20*
C=CCNC(=O)CCC(=O)NNc1nc2ccccc2c2nc(-c3ccccc3)nn12	-13	27	2	2	84*	-5	86*	6
O=C(NCCC1CCCCN1S(=O)(=O)c1ccc(Cl)cc1)C(=O)NCc1cccnc1 (stereo not drawn)	24	-36	1	-5	13	-19	nt	nt
O=C1C=C(N2CCCCC2)c2ccccc2C1=O	0	-19	1	2	84*	-9	66*	110*
CN(C)C(=O)c1cc2cc([N+](=O)[O-])ccc2s1	14	-7	1	-12	120*	5	39	33*
O=C(CSc1nnc2ccccn12)NNC(=O)c1ccc([N+](=O)[O-])cc1	-4	-6	1	0	97*	-9	35	36*
CC(=O)Oc1cccc2c1C(=O)C1CC=CC(OC(C)=O)C1C2=O (stereo not drawn)	4	nt	1	-17	nt	nt	nt	nt
COc1ccc(OC)c(NC(=O)c2ccc(Cl)cc2)c1	-7	-31	0	7	7	-1	nt	nt
CCOc1ccc(NC(=O)Nc2ccc3nsnc3c2)cc1	-3	1	15	16	18	2	nt	nt
CCOCCCN(C(=O)CNC(=O)c1ccco1)C(C(=O)NC1CCCC1)c1cccc(OC)c1 (stereo not drawn)	8	-17	1	-13	17	-19	nt	nt
Cc1cccn2c(=O)c3cc(C#N)c(=N)n(CCCN4CCOCC4)c3nc12	14	-67	0	2	144*	-16	40	64*
CC(=O)N(/N=C1\Sc2ccccc2C1=O)c1ccccc1C	10	-13	4	-7	105*	-38	38	12
O=C(NN1C(=O)/C(=C/c2ccc(O)cc2)SC1=S)c1cccc(O)c1	8	17	14	5	38	21	nt	nt
COc1cc(NC(=O)Cn2cnc3c(OCc4ccccc4)ncnc32)cc(OC)c1OC	-3	-37	1	0	9	-29	nt	nt
CNC(=O)COC(=O)c1ccc2c(c1)NC(=O)C1CCCN21 (stereo not drawn)	nt	-14	nt	nt	26	-3	nt	nt
O=C1c2cc([N+](=O)[O-])cc3cc([N+](=O)[O-])cc(c23)C(=O)N1c1ccccn1	-12	-25	0	8	82*	-7	73*	114*
CCOC(=O)N1CCC(NC(=S)Nc2ccc3nc(N4CCN(C)CC4)cc(C)c3c2)CC1	0	-23	-1	-4	105*	-7	20	-1
CC1CCCCN1C(=O)COc1ccc(S(=O)(=O)N2CCCC2)cc1[N+](=O)[O-] (stereo not drawn)	-2	-20	0	-6	17	0	nt	nt
CCN(CC)CCNC(=O)C(=O)NCC1OCCN1S(=O)(=O)c1ccc([N+](=O)[O-])cc1 (stereo not drawn)	5	-6	6	5	92*	1	41	64*
COc1ccc(OC)c(/C=N/NC(=O)c2cc[n+](Cc3ccccc3)cc2)c1	0	-12	0	3	108*	-2	64*	46*
N/C(=N\NS(=O)(=O)c1ccccc1Cl)c1ccccn1	2	5	0	-9	11	-4	nt	nt
O=C1c2ccccc2C(=O)C1c1nccc2ccccc12	-1	-6	0	13	46	-7	nt	nt
COc1cccc(NC(=O)CS(=O)(=O)c2cccc3nsnc23)c1	15	-21	0	-6	53	-6	nt	nt
